According to ChEMBL document CHEMBL4350961, “Discovery of Pyrrolo[3,2- d]pyrimidin-4-one Derivatives as a New Class of Potent and Cell-Active Inhibitors of P300/CBP-Associated Factor Bromodomain” (J Med Chem, 2019):
Active and inactive are the calls of the source.

Columns and labels:
[1] = target: Serine/threonine-protein kinase TAO1 (Homo sapiens) (UniProt Q7L7X3); assay: Inhibition of human TAO1 (1 to 327 residues) using myelin basic protein as substrate measured after 40 mins in presence of [gamma33P]ATP by scintillation counting method
[2] = target: Serine/threonine-protein kinase 32B (Homo sapiens) (UniProt Q9NY57); assay: Inhibition of recombinant full-length human STK32B at 10 uM using casein as substrate measured after 120 mins in presence of [gamma33P]ATP by scintillation counting method
[3] = target: Homeodomain-interacting protein kinase 3 (Homo sapiens) (UniProt Q9H422); assay: Inhibition of recombinant human HIPK3 (161 to 562 residues) at 10 uM using myelin basic protein as substrate measured after 40 mins in presence of [gamma33P]ATP by scintillation counting method
[4] = system: Angiopoietin-1 receptor (Homo sapiens), Q02763 [Q939H,Q940H]; assay: Inhibition of human Tie2 Q939H/Q940H mutant (771 to end residues) using poly(Glu, Tyr) 4:1 as substrate measured after 40 mins in presence of [gamma33P]ATP by scintillation counting method
[5] = target: Serine/threonine-protein kinase N2 (Homo sapiens) (UniProt Q16513); assay: Inhibition of human PRK2 (501 to end residues) using AKRRRLSSLRA as substrate measured after 40 mins in presence of [gamma33P]ATP by scintillation counting method
Procedure, shortened: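 Kinase panel of 422 kinases screened by Eurofins KinaseProfiler at a single test-compound concentration of 10 µM.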

[6] = target: Death-associated protein kinase 2 (Homo sapiens) (UniProt Q9UIK4); assay: Inhibition of recombinant full-length human DAPK2 at 10 uM using calmodulin as substrate measured after 40 mins in presence of [gamma33P]ATP by scintillation counting method
[7] = system: Hepatocyte growth factor receptor (Homo sapiens), P08581 [D1228H]; assay: Inhibition of recombinant human MET A1209G/V1290L/D1246H mutant (974 to end residues) at 10 uM using KKKGQEEEYVFIE as substrate measured after 40 mins in presence of [gamma33P]ATP by scintillation counting method
[8] = system: Angiopoietin-1 receptor (Homo sapiens), Q02763 [Q939H,Q940H,R849W]; assay: Inhibition of human Tie2 Q939H/Q940H/R849W mutant (771 to end residues) using EFPIYDFLPAKKK as substrate measured after 40 mins in presence of [gamma33P]ATP by scintillation counting method
[9] = target: Serine/threonine-protein kinase SBK1 (Homo sapiens) (UniProt Q52WX2); assay: Inhibition of recombinant full-length human SBK1 at 10 uM using KKLRRTLSVA as substrate measured after 120 mins in presence of [gamma33P]ATP by scintillation counting method
[10] = target: Leucine-rich repeat serine/threonine-protein kinase 2 (Homo sapiens) (UniProt Q5S007); assay: Inhibition of recombinant human LRRK2 (970 to end residues) at 10 uM using RLGRDKYKTLRQIRQ as substrate measured after 40 mins in presence of [gamma33P]ATP by scintillation counting method
[11] = target: Serine/threonine-protein kinase ICK (Homo sapiens) (UniProt Q9UPZ9); assay: Inhibition of recombinant human ICK (1 to 312 residues) at 10 uM using RRRFRPASPLRGPPK as substrate measured after 40 mins in presence of [gamma33P]ATP by scintillation counting method
[12] = target: Serine/threonine-protein kinase MRCK alpha (Homo sapiens) (UniProt Q5VT25); assay: Inhibition of recombinant human MRCKalpha (1 to 473 residues) at 10 uM using KKRNRTLTV as substrate measured after 40 mins in presence of [gamma33P]ATP by scintillation counting method
[13] = target: Macrophage colony-stimulating factor 1 receptor (Homo sapiens) (UniProt P07333); assay: Inhibition of recombinant human FMS (538 to end residues) at 10 uM using KKKSPGEYVNIEFG as substrate measured after 40 mins in presence of [gamma33P]ATP by scintillation counting method
[14] = target: Serine/threonine-protein kinase NIM1 (Homo sapiens) (UniProt Q8IY84); assay: Inhibition of recombinant full-length human NIM1 at 10 uM using KKKVSRSGLYRSPSMPENLNRPR as substrate measured after 40 mins in presence of [gamma33P]ATP by scintillation counting method
[15] = target: Bromodomain testis-specific protein (Homo sapiens) (UniProt Q58F21); assay: Binding affinity to human partial length BRDT bromodomain 2 (K250 to E382 residues) expressed in bacterial expression system at 1 uM by BROMOscan assay
Procedure, shortened: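 BROMOscan bromodomain cross-screen run by an outside service, compound at 1 µM against 32 recombinant bromodomains. Binding given as percent of control.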

[16] = target: Protein kinase C alpha type (Homo sapiens) (UniProt P17252); assay: Inhibition of recombinant full-length human PKCalpha at 10 uM using histone H1 as substrate measured after 40 mins in presence of [gamma33P]ATP by scintillation counting method
[17] = system: Serine/threonine-protein kinase Sgk1 (Homo sapiens), O00141 [S422D]; assay: Inhibition of recombinant human SGK S422D mutant (60 to end residues) at 10 uM using GRPRTSSFAEGKK as substrate measured after 40 mins in presence of [gamma33P]ATP by scintillation counting method
[18] = target: G protein-coupled receptor kinase 6 (Homo sapiens) (UniProt P43250); assay: Inhibition of recombinant full-length human GRK6 at 10 uM using casein as substrate measured after 40 mins in presence of [gamma33P]ATP by scintillation counting method
[19] = target: Insulin receptor (Homo sapiens) (UniProt P06213); assay: Inhibition of recombinant human IR (1005 to 1310 residues) at 10 uM using KKSRGDYMTMQIG as substrate measured after 40 mins in presence of [gamma33P]ATP by scintillation counting method
[20] = target: Mitogen-activated protein kinase kinase kinase 10 (Homo sapiens) (UniProt Q02779); assay: Inhibition of recombinant human MLK2 (1 to 449 residues) at 10 uM using myelin basic protein as substrate measured after 40 mins in presence of [gamma33P]ATP by scintillation counting method
[21] = system: Hepatocyte growth factor receptor (Homo sapiens), P08581 [Y1230D]; assay: Inhibition of recombinant human MET A1209G/V1290L/Y1248D mutant (974 to end residues) at 10 uM using KKKGQEEEYVFIE as substrate measured after 40 mins in presence of [gamma33P]ATP by scintillation counting method
[22] = target: Serine/threonine-protein kinase Nek11 (Homo sapiens) (UniProt Q8NG66); assay: Inhibition of recombinant full-length human NEK11 at 10 uM using myelin basic protein as substrate measured after 40 mins in presence of [gamma33P]ATP by scintillation counting method
[23] = target: MAP kinase-interacting serine/threonine-protein kinase 2 (Homo sapiens) (UniProt Q9HBH9); assay: Inhibition of recombinant full-length human Mnk2 at 10 uM using myelin basic protein as substrate measured after 40 mins in presence of [gamma33P]ATP by scintillation counting method

Sequence of Serine/threonine-protein kinase N2 (Homo sapiens) (Q16513 whole entry, looked up): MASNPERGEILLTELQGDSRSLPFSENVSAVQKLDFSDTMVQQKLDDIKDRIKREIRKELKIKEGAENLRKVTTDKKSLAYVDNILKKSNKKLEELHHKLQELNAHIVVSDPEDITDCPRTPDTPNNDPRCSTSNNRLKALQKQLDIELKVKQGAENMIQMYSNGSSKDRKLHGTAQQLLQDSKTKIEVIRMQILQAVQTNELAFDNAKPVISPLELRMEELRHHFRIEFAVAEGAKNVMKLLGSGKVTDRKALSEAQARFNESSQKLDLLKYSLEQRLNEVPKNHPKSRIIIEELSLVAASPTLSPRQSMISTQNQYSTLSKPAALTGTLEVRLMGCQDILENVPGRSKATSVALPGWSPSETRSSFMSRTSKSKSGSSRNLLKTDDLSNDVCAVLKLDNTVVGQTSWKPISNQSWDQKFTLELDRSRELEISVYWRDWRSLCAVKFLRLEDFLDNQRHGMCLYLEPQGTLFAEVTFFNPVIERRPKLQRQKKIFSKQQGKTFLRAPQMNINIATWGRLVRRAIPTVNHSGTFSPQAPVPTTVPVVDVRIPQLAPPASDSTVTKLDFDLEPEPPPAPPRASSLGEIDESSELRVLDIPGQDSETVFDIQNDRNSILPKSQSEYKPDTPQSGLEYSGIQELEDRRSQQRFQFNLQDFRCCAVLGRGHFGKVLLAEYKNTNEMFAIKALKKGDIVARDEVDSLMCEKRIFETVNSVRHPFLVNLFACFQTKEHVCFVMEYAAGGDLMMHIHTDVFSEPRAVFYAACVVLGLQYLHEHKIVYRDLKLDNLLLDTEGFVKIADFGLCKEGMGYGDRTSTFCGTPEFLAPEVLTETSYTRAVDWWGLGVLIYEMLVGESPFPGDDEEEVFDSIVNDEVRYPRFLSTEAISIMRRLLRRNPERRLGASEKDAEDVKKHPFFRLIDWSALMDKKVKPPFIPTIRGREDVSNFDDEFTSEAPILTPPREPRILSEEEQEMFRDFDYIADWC
Sequence of Death-associated protein kinase 2 (Homo sapiens) (Q9UIK4 whole entry, looked up): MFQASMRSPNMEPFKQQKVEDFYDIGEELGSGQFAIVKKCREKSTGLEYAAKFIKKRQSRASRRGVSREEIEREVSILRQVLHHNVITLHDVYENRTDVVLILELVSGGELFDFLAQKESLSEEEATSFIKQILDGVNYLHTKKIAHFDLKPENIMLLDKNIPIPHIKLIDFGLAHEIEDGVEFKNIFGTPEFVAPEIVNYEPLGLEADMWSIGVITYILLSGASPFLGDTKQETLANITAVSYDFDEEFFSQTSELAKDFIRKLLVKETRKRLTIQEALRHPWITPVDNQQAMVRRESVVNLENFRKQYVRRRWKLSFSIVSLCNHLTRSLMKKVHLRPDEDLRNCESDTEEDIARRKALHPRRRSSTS
Sequence of Hepatocyte growth factor receptor (Homo sapiens), P08581 [D1228H] (P08581 whole entry D1228H): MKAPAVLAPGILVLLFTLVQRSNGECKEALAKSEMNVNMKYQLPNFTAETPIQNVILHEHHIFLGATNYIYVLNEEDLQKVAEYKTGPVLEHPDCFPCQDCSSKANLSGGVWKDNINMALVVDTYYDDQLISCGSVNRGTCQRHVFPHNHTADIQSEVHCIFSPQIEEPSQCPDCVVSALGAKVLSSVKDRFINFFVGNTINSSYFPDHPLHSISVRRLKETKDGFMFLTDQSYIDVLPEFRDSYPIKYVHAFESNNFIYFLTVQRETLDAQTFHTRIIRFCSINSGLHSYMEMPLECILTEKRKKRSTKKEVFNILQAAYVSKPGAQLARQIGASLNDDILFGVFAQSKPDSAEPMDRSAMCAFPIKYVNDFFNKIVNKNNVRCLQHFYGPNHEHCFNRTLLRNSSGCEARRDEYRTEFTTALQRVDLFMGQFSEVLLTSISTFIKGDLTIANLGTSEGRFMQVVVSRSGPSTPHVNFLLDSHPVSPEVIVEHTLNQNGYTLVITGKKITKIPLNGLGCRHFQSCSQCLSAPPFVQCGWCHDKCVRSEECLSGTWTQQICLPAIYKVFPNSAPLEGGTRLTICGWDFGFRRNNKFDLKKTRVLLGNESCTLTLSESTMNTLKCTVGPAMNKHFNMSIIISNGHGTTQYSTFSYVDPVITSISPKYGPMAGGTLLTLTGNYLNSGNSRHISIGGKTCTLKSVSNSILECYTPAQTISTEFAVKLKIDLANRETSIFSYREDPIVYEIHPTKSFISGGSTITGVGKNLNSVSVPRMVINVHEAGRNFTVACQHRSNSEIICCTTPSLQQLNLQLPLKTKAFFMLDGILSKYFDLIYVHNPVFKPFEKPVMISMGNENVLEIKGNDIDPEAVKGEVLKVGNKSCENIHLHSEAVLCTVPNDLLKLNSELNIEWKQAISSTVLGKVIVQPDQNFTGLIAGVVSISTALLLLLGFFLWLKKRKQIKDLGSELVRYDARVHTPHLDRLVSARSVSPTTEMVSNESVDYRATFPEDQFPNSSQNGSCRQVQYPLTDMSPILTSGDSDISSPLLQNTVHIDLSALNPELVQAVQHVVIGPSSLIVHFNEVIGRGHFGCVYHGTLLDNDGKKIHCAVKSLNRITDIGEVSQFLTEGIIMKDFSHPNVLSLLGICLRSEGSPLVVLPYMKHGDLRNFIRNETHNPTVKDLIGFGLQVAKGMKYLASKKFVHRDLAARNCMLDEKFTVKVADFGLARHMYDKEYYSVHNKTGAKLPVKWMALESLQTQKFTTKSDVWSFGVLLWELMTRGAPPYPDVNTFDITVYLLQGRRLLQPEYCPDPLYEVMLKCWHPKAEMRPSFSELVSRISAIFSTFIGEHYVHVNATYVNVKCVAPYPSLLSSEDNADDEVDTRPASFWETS
Sequence of Angiopoietin-1 receptor (Homo sapiens), Q02763 [Q939H,Q940H,R849W] (Q02763 whole entry R849W/Q939H/Q940H): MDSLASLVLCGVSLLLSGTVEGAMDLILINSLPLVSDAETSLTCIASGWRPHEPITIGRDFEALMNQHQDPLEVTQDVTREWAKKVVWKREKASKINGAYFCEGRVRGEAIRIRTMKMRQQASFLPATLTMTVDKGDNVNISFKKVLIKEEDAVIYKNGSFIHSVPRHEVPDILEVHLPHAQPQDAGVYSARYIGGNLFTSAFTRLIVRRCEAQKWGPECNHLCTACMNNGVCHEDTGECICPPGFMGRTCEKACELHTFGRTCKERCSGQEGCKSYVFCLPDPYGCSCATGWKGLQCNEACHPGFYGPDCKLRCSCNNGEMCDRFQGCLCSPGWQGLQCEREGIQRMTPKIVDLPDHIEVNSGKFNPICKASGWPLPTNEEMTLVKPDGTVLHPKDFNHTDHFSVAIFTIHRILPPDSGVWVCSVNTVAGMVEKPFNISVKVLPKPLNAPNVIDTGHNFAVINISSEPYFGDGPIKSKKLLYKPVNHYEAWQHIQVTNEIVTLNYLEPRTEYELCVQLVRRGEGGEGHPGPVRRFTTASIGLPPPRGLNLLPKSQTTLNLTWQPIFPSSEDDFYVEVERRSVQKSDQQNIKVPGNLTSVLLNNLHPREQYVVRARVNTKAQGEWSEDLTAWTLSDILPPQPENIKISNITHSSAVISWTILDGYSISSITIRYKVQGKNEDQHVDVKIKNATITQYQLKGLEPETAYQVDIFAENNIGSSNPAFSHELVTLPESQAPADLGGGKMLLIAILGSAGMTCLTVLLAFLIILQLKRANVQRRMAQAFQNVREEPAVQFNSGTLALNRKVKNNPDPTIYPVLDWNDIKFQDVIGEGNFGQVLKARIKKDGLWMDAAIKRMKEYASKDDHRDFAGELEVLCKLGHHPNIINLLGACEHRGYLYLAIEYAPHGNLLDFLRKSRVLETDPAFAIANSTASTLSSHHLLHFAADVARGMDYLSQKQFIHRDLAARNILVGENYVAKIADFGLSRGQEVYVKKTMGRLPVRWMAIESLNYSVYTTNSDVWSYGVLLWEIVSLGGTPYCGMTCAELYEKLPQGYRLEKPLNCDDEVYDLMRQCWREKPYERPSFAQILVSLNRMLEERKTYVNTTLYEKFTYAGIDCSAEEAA
Sequence of Serine/threonine-protein kinase Nek11 (Homo sapiens) (Q8NG66 whole entry): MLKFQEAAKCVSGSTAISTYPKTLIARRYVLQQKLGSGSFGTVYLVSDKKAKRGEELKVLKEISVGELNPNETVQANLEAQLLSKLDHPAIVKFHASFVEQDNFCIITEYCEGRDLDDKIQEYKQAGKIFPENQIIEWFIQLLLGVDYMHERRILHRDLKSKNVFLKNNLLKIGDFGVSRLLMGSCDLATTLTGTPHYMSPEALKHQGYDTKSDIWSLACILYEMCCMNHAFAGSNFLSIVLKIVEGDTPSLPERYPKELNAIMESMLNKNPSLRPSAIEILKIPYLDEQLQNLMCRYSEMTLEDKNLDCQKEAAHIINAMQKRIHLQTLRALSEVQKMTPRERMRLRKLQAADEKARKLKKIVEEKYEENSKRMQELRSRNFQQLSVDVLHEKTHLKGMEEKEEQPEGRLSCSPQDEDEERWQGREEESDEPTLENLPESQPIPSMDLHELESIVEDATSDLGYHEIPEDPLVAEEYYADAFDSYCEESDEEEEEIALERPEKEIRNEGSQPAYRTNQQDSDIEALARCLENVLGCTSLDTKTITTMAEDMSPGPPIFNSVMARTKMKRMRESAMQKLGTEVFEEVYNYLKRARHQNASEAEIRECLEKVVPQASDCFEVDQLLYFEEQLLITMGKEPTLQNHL
Sequence of Serine/threonine-protein kinase Sgk1 (Homo sapiens), O00141 [S422D] (O00141 whole entry S422D): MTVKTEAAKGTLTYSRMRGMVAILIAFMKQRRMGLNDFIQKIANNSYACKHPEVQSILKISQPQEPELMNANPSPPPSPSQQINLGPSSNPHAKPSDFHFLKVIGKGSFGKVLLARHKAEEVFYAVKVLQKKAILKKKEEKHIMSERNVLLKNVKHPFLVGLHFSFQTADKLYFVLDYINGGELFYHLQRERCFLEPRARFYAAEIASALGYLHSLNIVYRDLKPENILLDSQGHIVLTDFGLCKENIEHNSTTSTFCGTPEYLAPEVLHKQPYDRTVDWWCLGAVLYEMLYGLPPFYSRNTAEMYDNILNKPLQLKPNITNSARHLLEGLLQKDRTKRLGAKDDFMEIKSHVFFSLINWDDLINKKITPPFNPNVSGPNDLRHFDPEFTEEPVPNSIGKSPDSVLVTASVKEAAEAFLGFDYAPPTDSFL
Sequence of Angiopoietin-1 receptor (Homo sapiens), Q02763 [Q939H,Q940H] (Q02763 whole entry Q939H/Q940H): as the sequence (Q02763 whole entry R849W/Q939H/Q940H) above, with W849R counted along it

CN1C[C@H](Nc2nc3cc[nH]c3c(=O)n2C)C[C@H](c2ccc3c(c2)OCCO3)C1
inactive: inhibition [1] | inhibition [2] | inhibition [3] | inhibition [4] | inhibition [5] | inhibition [6] | inhibition [7] | inhibition [8] | inhibition [9] | inhibition [10] | inhibition [11] | inhibition [12] | inhibition [13] | inhibition [14] | Activity [15] | inhibition [16] | inhibition [17] | inhibition [18] | inhibition [19] | inhibition [20] | inhibition [21] | inhibition [22] | inhibition [23]
